# From ChEMBL document CHEMBL3351505, “Ultrasound-assisted synthesis of novel 1,2,3-triazoles coupled diaryl sulfone moieties by the CuAAC reaction, and biological evaluation of them as antioxidant and antimicrobial agents” (Eur J Med Chem, 2014)
# Active and inactive are the calls of the source. The calls are words filed in the database; no cut-off is given here.
# How the values were obtained:
# Bacillus subtilis [1] = settings: ATCC 6633, 50 mg/mL
# Escherichia coli [2] = experiment: Antibacterial activity against Escherichia coli ATCC 25922 after 24 hrs by two fold serial dilution method; type: functional
# Pseudomonas aeruginosa [3] = experiment: Antibacterial activity against Pseudomonas aeruginosa ATCC 27953 after 24 hrs by two fold serial dilution method; type: functional
# Klebsiella pneumoniae [4] = experiment: Antibacterial activity against Klebsiella pneumoniae ATCC 13883 after 24 hrs by two fold serial dilution method; type: functional
# Candida albicans [5] = experiment: Antifungal activity against Candida albicans NRRL Y-477 after 48 hrs by two fold serial dilution method; type: functional
# Outline: (§1)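 Two-fold serial broth dilution in a suitable broth, run only on compounds giving inhibition zones of at least 16 mm. Final concentrations were […]. Each 5 mL received 0.1 mL inoculum and was incubated 48 h at 28 °C. MIC was the lowest concentration without growth.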
# Micrococcus luteus [6] = experiment: Antibacterial activity against Sarcina lutea at 50 mg/mL after 24 hrs by agar well diffusion method; type: functional
# Saccharomyces cerevisiae [7] = experiment: Antifungal activity against Saccharomyces cerevisiae after 48 hrs by two fold serial dilution method; type: functional
# Outline: as §1
# Candida albicans [8] = experiment: Antifungal activity against Candida albicans NRRL Y-477 at 50 mg/mL after 48 hrs by agar well diffusion method; type: functional
# Priestia megaterium [9] = experiment: Antibacterial activity against Bacillus megaterium ATCC 9885 at 50 mg/mL after 24 hrs by agar well diffusion method; type: functional
# Saccharomyces cerevisiae [10] = experiment: Antifungal activity against Saccharomyces cerevisiae at 50 mg/mL after 48 hrs by agar well diffusion method; type: functional
# Staphylococcus aureus [11] = settings: ATCC 29213, 50 mg/mL
# Bacillus subtilis [12] = experiment: Antibacterial activity against Bacillus subtilis ATCC 6633 after 24 hrs by two fold serial dilution method; type: functional
# Micrococcus luteus [13] = experiment: Antibacterial activity against Sarcina lutea after 24 hrs by two fold serial dilution method; type: functional
# Aspergillus niger [14] = experiment: Antifungal activity against Aspergillus niger at 50 mg/mL after 48 hrs by agar well diffusion method; type: functional
# Pseudomonas aeruginosa [15] = settings: ATCC 27953, 50 mg/mL
# Staphylococcus aureus [16] = experiment: Antibacterial activity against Staphylococcus aureus ATCC 29213 after 24 hrs by two fold serial dilution method; type: functional
# Escherichia coli [17] = experiment: Antibacterial activity against Escherichia coli ATCC 25922 at 50 mg/mL after 24 hrs by agar well diffusion method; type: functional, organism-based
# Outline: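 Agar well diffusion: bacterial suspension at 1 × 10⁸ CFU/mL spread on nutrient agar; 10 mm wells cut in solidified agar and filled with compound in DMSO; plates incubated 24 h at 37 °C; inhibition zone diameter read; DMSO as negative control.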
# Klebsiella pneumoniae [18] = settings: ATCC 13883, 50 mg/mL
# Priestia megaterium [19] = experiment: Antibacterial activity against Bacillus megaterium ATCC 9885 after 24 hrs by two fold serial dilution method; type: functional
# Aspergillus niger [20] = experiment: Antifungal activity against Aspergillus niger after 48 hrs by two fold serial dilution method; type: functional
# Outline: as §1
# Bacillus subtilis [21] = experiment: microbe, parasite or virus in culture; settings: ATCC 6633, 24 h, read-out: DIZ
# Klebsiella pneumoniae [22] = experiment: microbe, parasite or virus in culture; settings: ATCC 13883, 24 h, read-out: DIZ
# Staphylococcus aureus [23] = experiment: microbe, parasite or virus in culture; settings: ATCC 29213, 24 h, read-out: DIZ
# Pseudomonas aeruginosa [24] = experiment: microbe, parasite or virus in culture; settings: ATCC 27953, 24 h, read-out: DIZ
# Staphylococcus aureus [25] = experiment: Antibacterial activity against Staphylococcus aureus ATCC 29213 using 100 uL of test compound after 24 hrs by agar well diffusion method; type: functional
# Outline: (§2)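 Agar well diffusion. Nutrient agar was spread with bacterial suspension at 1×10⁸ CFU/mL, and 10 mm wells were cut. Wells were loaded with compound solution made at 200 mg per 1 mL DMSO. Plates were incubated 24 h at 37 °C and inhibition zones were measured. DMSO served as the negative control.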
# Candida albicans [26] = experiment: Antifungal activity against Candida albicans NRRL Y-477 using 100 uL of test compound after 48 hrs by agar well diffusion method; type: functional
# Outline: as §2, with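 “Sabouraud dextrose” for “Nutrient”, “yeast or fungal” for “bacterial”, “1×10⁶” for “1×10⁸”, “48” for “24”, “28” for “37”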
# [27] = Antioxidant activity assessed as DPPH free radical scavenging activity by spectrophotometric assay; type: physicochemical
# Outline: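 Sample solutions at several concentrations were added to 0.004% DPPH in methanol and incubated 60 min in the dark. Absorbance was read at 517 nm against a blank. Inhibition % = (A_blank − A_sample)/A_blank × 100, where the control contained all reagents except the test compound.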
# Escherichia coli [28] = experiment: Antibacterial activity against Escherichia coli ATCC 25922 using 100 uL of test compound after 24 hrs by agar well diffusion method; type: functional
# Outline: as §2
# Micrococcus luteus [29] = experiment: Antibacterial activity against Sarcina lutea using 100 uL of test compound after 24 hrs by agar well diffusion method; type: functional
# Outline: as §2
# Saccharomyces cerevisiae [30] = experiment: Antifungal activity against Saccharomyces cerevisiae using 100 uL of test compound after 48 hrs by agar well diffusion method; type: functional
# Outline: as §2, with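 “Sabouraud dextrose” for “Nutrient”, “yeast or fungal” for “bacterial”, “1×10⁶” for “1×10⁸”, “48” for “24”, “28” for “37”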
# Klebsiella pneumoniae [31] = experiment: Antibacterial activity against Klebsiella pneumoniae ATCC 13883 using 100 uL of test compound after 24 hrs by agar well diffusion method; type: functional
# Outline: as §2
# Bacillus subtilis [32] = experiment: Antibacterial activity against Bacillus subtilis ATCC 6633 using 100 uL of test compound after 24 hrs by agar well diffusion method; type: functional
# Outline: as §2
# Priestia megaterium [33] = experiment: Antibacterial activity against Bacillus megaterium ATCC 9885 using 100 uL of test compound after 24 hrs by agar well diffusion method; type: functional
# Outline: as §2
# Pseudomonas aeruginosa [34] = experiment: Antibacterial activity against Pseudomonas aeruginosa ATCC 27953 using 100 uL of test compound after 24 hrs by agar well diffusion method; type: functional
# Outline: as §2
# Aspergillus niger [35] = experiment: Antifungal activity against Aspergillus niger using 100 uL of test compound after 48 hrs by agar well diffusion method; type: functional
# Outline: as §2, with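 “Sabouraud dextrose” for “Nutrient”, “yeast or fungal” for “bacterial”, “1×10⁶” for “1×10⁸”, “48” for “24”, “28” for “37”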
Structure (SMILES),MIC (Pseudomonas aeruginosa [3]),MIC (Saccharomyces cerevisiae [7]),MIC (Bacillus subtilis [12]),MIC (Micrococcus luteus [13]),MIC (Staphylococcus aureus [16]),MIC (Aspergillus niger [20]),"MIC (Escherichia coli [2]; ATCC 25922, 24 h)","MIC (Klebsiella pneumoniae [4]; ATCC 13883, 24 h)",MIC (Candida albicans [5]),"MIC (Priestia megaterium [19]; ATCC 9885, 24 h)",diameter of the inhibition zone (DIZ) (Staphylococcus aureus [25]),diameter of the inhibition zone (DIZ) (Candida albicans [26]),IC50 [27],diameter of the inhibition zone (DIZ) (Escherichia coli [28]),diameter of the inhibition zone (DIZ) (Micrococcus luteus [29]),diameter of the inhibition zone (DIZ) (Saccharomyces cerevisiae [30]),diameter of the inhibition zone (DIZ) (Klebsiella pneumoniae [31]),diameter of the inhibition zone (DIZ) (Bacillus subtilis [32]),diameter of the inhibition zone (DIZ) (Priestia megaterium [33]),diameter of the inhibition zone (DIZ) (Pseudomonas aeruginosa [34]),other results
Clc1ccccc1C(c1ccccc1)(c1ccccc1)n1ccnc1 [CLOTRIMAZOLE],inactive,25 µg/mL,inactive,inactive,inactive,25 µg/mL,,,,,,,,,,,,,,,"DIZ (Bacillus subtilis [1]): inactive; MIC (Escherichia coli [2]): inactive; MIC (Klebsiella pneumoniae [4]): inactive; MIC (Candida albicans [5]; NRRL Y-477, 48 h): 25 µg/mL; diameter of the inhibition zone (DIZ) (Micrococcus luteus [6]): inactive; zone of inhibition at 50000 µg/mL (Candida albicans [8]; NRRL Y-477, 48 h, read-out: DIZ): 30 mm; diameter of the inhibition zone (DIZ) (Priestia megaterium [9]): inactive; zone of inhibition at 50000 µg/mL (Saccharomyces cerevisiae [10]; read-out: DIZ): 31 mm; DIZ (Staphylococcus aureus [11]): inactive; zone of inhibition at 50000 µg/mL (Aspergillus niger [14]; read-out: DIZ): 33 mm; DIZ (Pseudomonas aeruginosa [15]): inactive; diameter of the inhibition zone (DIZ) (Escherichia coli [17]): inactive; DIZ (Klebsiella pneumoniae [18]): inactive; MIC (Priestia megaterium [19]): inactive"
O=C(O)c1cn(C2CC2)c2cc(N3CCNCC3)c(F)cc2c1=O [CIPROFLOXACIN],,inactive,,25 µg/mL,,inactive,25 µg/mL,25 µg/mL,inactive,25 µg/mL,,,,,,,,,,,"zone of inhibition at 50000 µg/mL (Bacillus subtilis [21]): 22 mm; zone of inhibition at 50000 µg/mL (Klebsiella pneumoniae [22]): 25 mm; zone of inhibition at 50000 µg/mL (Micrococcus luteus [6]; read-out: DIZ): 20 mm; diameter of the inhibition zone (DIZ) (Candida albicans [8]): inactive; zone of inhibition at 50000 µg/mL (Priestia megaterium [9]; ATCC 9885, 24 h, read-out: DIZ): 24 mm; diameter of the inhibition zone (DIZ) (Saccharomyces cerevisiae [10]): inactive; MIC (Bacillus subtilis [12]; ATCC 6633, 24 h): 25 µg/mL; zone of inhibition at 50000 µg/mL (Staphylococcus aureus [23]): 20 mm; diameter of the inhibition zone (DIZ) (Aspergillus niger [14]): inactive; zone of inhibition at 50000 µg/mL (Pseudomonas aeruginosa [24]): 24 mm"
CC(Cc1cn(CC(=O)c2ccc(F)cc2)nn1)(OCc1cn(CC(=O)c2ccc(F)cc2)nn1)c1ccc(S(=O)(=O)c2ccccc2)cc1 (centres undefined),100 µg/mL,inactive,inactive,50 µg/mL,,25 µg/mL,100 µg/mL,100 µg/mL,inactive,200 µg/mL,27 mm,inactive,150 µg/mL,25 mm,26 mm,15 mm,26 mm,15 mm,17 mm,27 mm,"diameter of the inhibition zone (DIZ) (Aspergillus niger [35]): 34 mm; MIC (Staphylococcus aureus [16]; ATCC 29213, 24 h): 100 µg/mL"
CC(Cc1cn(CC(=O)c2ccc(S(=O)(=O)c3ccccc3)cc2)nn1)(OCc1cn(CC(=O)c2ccc(S(=O)(=O)c3ccccc3)cc2)nn1)c1ccc(S(=O)(=O)c2ccccc2)cc1 (centres undefined),200 µg/mL,inactive,inactive,100 µg/mL,inactive,25 µg/mL,200 µg/mL,200 µg/mL,inactive,200 µg/mL,14 mm,15 mm,600 µg/mL,17 mm,25 mm,14 mm,19 mm,14 mm,22 mm,19 mm,diameter of the inhibition zone (DIZ) (Aspergillus niger [35]): 34 mm
